Screening results as filed in PubChem BioAssay.
CYP2C19 activ: human CYP2C19 activators, primary screen, biochemical, luminescence | Cytochrome P450 2C19 (Homo sapiens), P33261 | 96,000 tested, under 10 active | AID 1025, 2008 | recombinant CYP2C19, luciferin-H EGE luminescence; stronger effect = higher value; 0 = fully inhibited enzyme, 1 = untreated enzyme | activation factor at 5 µM;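 active means activation factor of at least 2 at 5 µM in the primary screen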
CYP2C9 inh: blockers of cytochrome P450 2C9 activity – biochemical, luminescence, ADME assay, primary screen. CYP2C9 Supersomes, luciferin-H conversion. inhibition, % at 5 µM. actives 20% (n = 96,000);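 active means blocking of liver enzyme CYP2C9 beyond about 50% at 5 µM, limit read from the data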
Target sequence (P11712 whole entry, looked up): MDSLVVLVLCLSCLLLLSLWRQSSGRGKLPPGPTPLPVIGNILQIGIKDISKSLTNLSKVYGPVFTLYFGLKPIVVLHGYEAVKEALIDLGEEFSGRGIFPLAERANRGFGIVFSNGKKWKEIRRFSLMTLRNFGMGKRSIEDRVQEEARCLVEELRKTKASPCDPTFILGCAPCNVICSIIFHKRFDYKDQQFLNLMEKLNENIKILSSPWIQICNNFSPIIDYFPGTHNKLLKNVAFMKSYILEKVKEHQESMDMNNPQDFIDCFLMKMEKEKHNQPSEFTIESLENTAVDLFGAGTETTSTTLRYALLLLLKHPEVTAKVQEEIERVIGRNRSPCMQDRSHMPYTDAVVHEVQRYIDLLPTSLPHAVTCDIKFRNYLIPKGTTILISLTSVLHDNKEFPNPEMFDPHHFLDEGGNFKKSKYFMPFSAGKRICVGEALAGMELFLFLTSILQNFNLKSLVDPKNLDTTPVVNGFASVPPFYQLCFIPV
CYP2C19 inh: blockers of cytochrome P450 2C19 activity – biochemical, luminescence, ADME assay, primary screen. P33261. actives 21% (n = 96,000). CYP2C19 Supersomes, luciferin-H EGE luminescence, 30 min. inhibition, % at 5 µM;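 active means CYP2C19 inhibition above a set limit at 5 µM in the primary screen, cut at about 50% in these data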
CYP2C9 activ: human CYP2C9 activators, primary screen, biochemical, luminescence; Cytochrome P450 2C9 (Homo sapiens), P11712; recombinant CYP2C9, luciferin-H conversion; stronger effect = higher value; factor 1 = untreated enzyme, 0 = blocked; actives 1.4% (n = 96,000); activation factor at 5 µM;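 active means activation factor of 2 or more for CYP2C9 at a 5 µM dose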
Ecoli WT expand: growth inhibitors of wild-type E. coli, primary screen, strain BW25113, expanded library, OD600 | actives 0.15% (n = 98,000) | AID 710, 2007 | OD600 absorbance | growth inhibition, % at 100 µM;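 active means growth inhibition above about 50% at one test dose, limit read from the data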;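 further: growth measured after 20 h incubation at 37 °C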
Ecoli tolC: growth inhibitors of E. coli tolC mutant, primary screen, strain BW25113 ΔtolC::kan, 384-well; actives 2.2% (n = 65,000); OD615; growth inhibition, % at 10 µM (by protocol); AID 573, 2007;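 active means growth inhibition at or above a cutoff equal to the mean over every tested compound plus 3 SD, cut at about 60% in these data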;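 further: growth measured after 20 h incubation at 37 °C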
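Doses: one dose of 10 µM final / Material: E. coli BW25113 ΔtolC::kan, tolC deletion mutant strain / Buffer or medium: LB with kanamycin 50 µg/mL / Evaluation: percent growth inhibition / Detection: optical density read at 615 nm / Incubation: 37 °C, 20 h exposure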
Of the large screens only hits and unclear results are named; the others gave an inactive call. In the library only some 29% were active in any assay of this set; here they are far more common.

CC(C)CCNC(=O)c1cccc(Cl)c1	CYP2C19 inh 58
COc1ccc(N2CCN(Cc3nc(N)nc(Nc4ccc(C)c(Cl)c4)n3)CC2)cc1	CYP2C9 inh 68.2, CYP2C19 inh 59.0
Cn1cccc1C(=O)NC(=O)CSc1nc2ccccc2s1	none
COc1ccc(CCNC(=O)c2nnn(-c3ccc4c(c3)OCCO4)c2N)cc1OC	none
CC(Oc1ccccc1Br)C(=O)N1CCc2ccccc21 (stereo unspecified)	Ecoli tolC 69
COc1ccc(CCNC(=O)c2ccc(Cl)cc2)cc1	none (no result: Ecoli tolC)
Cc1nn(Cc2cccc(C(=O)Nc3ccn(Cc4ccccc4)n3)c2)c(C)c1[N+](=O)[O-]	none (no result: Ecoli tolC)
COc1ccc(-c2nc(C#N)c(N3CC(C)OC(C)C3)o2)cc1OC (stereo unspecified)	none (no result: CYP2C19 activ, CYP2C9 inh, CYP2C19 inh, CYP2C9 activ)
CN(C)CCCNC(=O)c1ccc(CN(c2ccccc2)S(C)(=O)=O)cc1	CYP2C9 inh 64
COc1ccc(-c2ccc(SCC(=O)NCc3ccco3)nn2)cc1OC	none
Cc1nc(CSc2ccc(Cl)cc2)cc(N2CCOCC2)n1	CYP2C19 inh 94.3 (no result: Ecoli tolC)
CCOc1cc(CNCCO)cc(Br)c1OCc1ccc(Cl)cc1	CYP2C19 inh 78, Ecoli WT expand 78 (no result: Ecoli tolC)
CCN(CC)S(=O)(=O)c1ccc(OC)c(NS(=O)(=O)c2ccc(F)cc2)c1	none (no result: Ecoli tolC)
COc1ccccc1OCc1nc(C#N)c(N2CC(C)CC(C)C2)o1 (stereo unspecified)	none
CCOC(=O)CSC1=C(C#N)C(c2ccco2)C(C(=O)Nc2cccc(C(F)(F)F)c2)=C(C)N1 (stereo unspecified)	CYP2C9 inh 82, CYP2C19 inh 78, Ecoli tolC 61
O=C(NC1CCS(=O)(=O)C1)Oc1ccc(Cl)cc1 (stereo unspecified)	none (no result: Ecoli tolC)
O=C(NNC(=S)Nc1ccc(F)cc1)c1ccccc1OC(F)F	CYP2C9 inh 58 (no result: Ecoli tolC)
CCCOc1nc(N)c(C#N)c(-c2ccccc2F)c1C#N	none
Cc1csc(NC(=O)CSc2nc3ccccc3s2)n1	none (no result: Ecoli tolC)
Cc1ccc(S(=O)(=O)NC(=O)NCc2ccccc2)cc1	none (no result: Ecoli tolC)
CNc1oc(-c2ccc(Cl)cc2)nc1C#N	none
COc1ccc(N/N=C(/C#N)S(=O)(=O)c2nsc(C)c2C#N)cc1	CYP2C9 inh 82 (no result: Ecoli tolC)
COc1ccc(N2C(=O)NC3CC2(C)Oc2ccccc23)cc1OC (stereo unspecified)	none
Cc1cc2ncn(/N=C/c3ccc([N+](=O)[O-])o3)c2cc1C	none (no result: Ecoli tolC)
COc1ccc(-c2cn3c4c(sc3n2)CCCC4)cc1	CYP2C9 inh 78, CYP2C19 inh 86
COc1ccc(C(=O)CSc2nnc(C3CC3)n2N)cc1	none (no result: Ecoli tolC)
O=C(CS(=O)CC(=O)N(CC(=O)NC1CCCC1)c1ccc2c(c1)OCCO2)Nc1ccc(F)cc1 (stereo unspecified)	none (no result: Ecoli tolC)
CCOC(=O)c1c(NC(=O)CSc2nnc(C)c(=O)[nH]2)sc2c1CCCC2	CYP2C9 inh 98 (no result: Ecoli tolC)
COc1ccc(OC)c2sc(NC(=O)C3CC3)nc12	CYP2C9 inh 57
CCC(=O)c1ccc(OC(=O)c2ccc(Br)o2)cc1	none (no result: CYP2C19 activ, CYP2C9 inh, CYP2C19 inh, CYP2C9 activ, Ecoli WT expand)
CC(C)(C)n1nnnc1C(c1ccccn1)N(Cc1ccccc1)Cc1ccc(Cl)cc1 (stereo unspecified)	none (no result: Ecoli tolC)
COc1ccc(OC)c(-n2c(SCC(=O)NCc3ccco3)nnc2-c2c[nH]c3ccccc23)c1	CYP2C9 inh 66
CCOc1ccc(Cc2nc(-c3nonc3N)no2)cc1OCC	CYP2C19 inh 50.0
O=C(c1ccc2c(c1)OCCO2)C1CCN(S(=O)(=O)c2ccc(F)cc2)CC1	none
CCc1ccc(-c2cc(C(=O)N3N=C(C(F)F)CC3(O)C(F)F)c3ccccc3n2)cc1 (stereo unspecified)	CYP2C9 inh 77.6 (no result: Ecoli tolC)
Cc1ccc(N=C2NC(=O)CS2)c(C)c1	none
O=C(c1ccc(CSCc2ccccc2F)o1)N1CCN(c2ccc(N3CCOCC3)nn2)CC1	CYP2C9 inh 50.4, CYP2C19 inh 60.5
CC(C)OC(=O)CSc1nnc(-c2ccc(Cl)cc2)n1N	none
N#Cc1c(N)nc2c(c1N)CC(=O)N2c1ccc(Cl)cc1	CYP2C19 inh 51.5 (no result: Ecoli tolC)
O=C(NCCCN=C1NS(=O)(=O)c2ccccc21)c1ccc(S(=O)(=O)N2CCOCC2)cc1	none (no result: Ecoli tolC)
COC(=O)c1nnn(CC(=O)Nc2cccc(OC)c2)c1C(=O)OC	CYP2C9 inh 63
O=C(Nc1ccccc1OC(F)F)c1ccc(F)cc1	none
CCc1ccc(-c2cc(C(=O)Nn3cnnc3)c3ccccc3n2)cc1	CYP2C9 inh 99.1, CYP2C19 inh 83.0 (no result: Ecoli tolC)
CCC(=O)NCCNc1nc2cc(C)c(C)cc2cc1C#N	CYP2C9 inh 71.5, CYP2C19 inh 50.2 (no result: Ecoli tolC)
COC(=O)c1nn(C23CC4CC(CC(C4)C2)C3)c2c1C(=O)N(c1ccc(Br)cc1)C2=O	none (no result: Ecoli tolC)
CCc1nc(SCC(=O)c2cc(C)ccc2C)n[nH]1	none
COc1ccc(Nc2nccc(OC)c2C#N)cc1	none (no result: Ecoli tolC)
CC(=O)NC1Sc2ccccc2N=C1c1ccccc1 (stereo unspecified)	none
CN(C)c1ccc(N/C=C/C(=O)c2ccccc2)cc1	CYP2C9 inh 73, CYP2C19 inh 99
COc1cccc(C(=O)Nc2cc(NC(=O)c3ccco3)ccc2OC)c1	none
O=C(O)C1C(c2ccccc2)C(C(=O)Oc2ccccc2)C1c1ccccc1 (stereo unspecified)	none (no result: Ecoli tolC)
O=C(NCc1nnc(SCC(=O)N2CCC(Cc3ccccc3)CC2)o1)c1ccccc1F	CYP2C9 inh 72
COC(=O)c1c(NC(=O)c2nc3ncccn3n2)sc(C(=O)N(C)C)c1C	none (no result: Ecoli WT expand)
Cc1ccc(OCC(O)CN2CCN(Cc3ccc4c(c3)OCO4)CC2)c(C)c1 (stereo unspecified)	none
c1ccc(C[n+]2csc3ccccc32)cc1	CYP2C9 inh 55 (no result: Ecoli tolC)
O=C(Nc1ccc(O)c(C(=O)O)c1)c1ccc2c(c1)C(=O)N(CC1CCCO1)C2=O (stereo unspecified)	CYP2C9 inh 65.5
CC(=O)N1CCN(S(=O)(=O)c2ccc(C)cc2)C1C(C)C (stereo unspecified)	CYP2C19 inh 69
Cc1nnc(C)n1/N=C/c1ccc(-c2ccccc2)cc1	none (no result: Ecoli tolC)
COc1ccc(S(=O)(=O)NCCC(C)C)cc1OC	CYP2C19 inh 96, CYP2C9 activ 3.4
CN(C)S(=O)(=O)c1cccc(C(=O)N(Cc2ccc(F)cc2)Cc2ccco2)c1	CYP2C9 inh 51
Cc1snc(S(=O)(=O)/C(C#N)=N/Nc2cccc(C(F)(F)F)c2)c1C#N	CYP2C9 inh 99 (no result: Ecoli tolC)
COc1ccc2cc(C(=O)N3CCCCCC3)sc(=O)c2c1OC	none
C=CCn1c(=O)c2c3c(sc2n2c(Nc4ccc(OC)cc4)nnc12)CCCC3	CYP2C9 inh 78.8
N#Cc1c(N2CCN(C(=O)c3ccccc3Cl)CC2)nc(-c2ccccc2)c2c1CCCC2	CYP2C9 inh 64, CYP2C19 inh 50 (no result: Ecoli tolC)
Cc1cc(C)c2nc(N3CCCN(C(=O)c4cnccn4)CC3)c(C#N)cc2c1	none
